Test results taken from ChEMBL document CHEMBL4196064, “Identification of Pyrazolo[3,4-e][1,4]thiazepin based CYP51 inhibitors as potential Chagas disease therapeutic alternative: In vitro and in vivo evaluation, binding mode prediction and SAR exploration” (Eur J Med Chem, 2018).
≈ marks a conversion by molar mass, not a printed value. Calls of active or inactive are those of the source. The calls are words filed in the database; no cut-off is given here.

Legend:
[1] = Selectivity index, ratio of LC50 for Swiss Webster mouse cardiac cells by light microscopic analysis to EC50 for bloodstream trypomastigote stage of Trypanosoma cruzi Y measured after 24 hrs; type: toxicity; conditions: read-out: Selectivity Index
Outline: (§1)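 The ratio is cardiac-cell LC50 (24 h) over the 24 h EC50 against Y-strain bloodstream trypomastigotes. Trypomastigotes (5x10^6/mL) were exposed to 0-50 µM at 37°C in RPMI with 5% FBS. Surviving parasites were counted in a Neubauer chamber, and the EC50 is the concentration halving the parasite number.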

[2] = Cytotoxicity against Swiss Webster mouse cardiac cells assessed as reduction in cell viability after 24 hrs by light microscopic analysis; type: cell-based, Cardiac Muscle Cell; conditions: read-out: LC50
Outline: (§2)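 Primary cardiac cells from Swiss Webster mouse embryos, cultured at 37°C in DMEM with 5% FBS, CaCl2, glutamine and chick embryo extract. Uninfected cultures were exposed to increasing concentrations for 24 h. Viability was read with PrestoBlue (5 h incubation, absorbance at 570 nm) and checked by light microscopy for morphology.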

[3] = system: Trypanosoma cruzi; test: Antitrypanosomal activity against Trypanosoma cruzi Tulahuen trypomastigote forms infected in mouse L929 cells assessed as reduction in infection level at 10 to 12 uM after 96 hrs by beta-galactosidase reporter gene assay relative to control; type: functional; design: scale not given: the % may be the effect or the level left
Outline: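 L929 cells infected 2 h with tissue culture-derived β-galactosidase-expressing Tulahuen trypomastigotes at 10:1 parasite/host cell ratio, rinsed, and held 48 h at 37℃. Single fixed concentration (10-12 µM) then applied, 96 h. Absorbance read at 570 nm; growth inhibition expressed relative to untreated cells. DMSO not above 0.6 %.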

[4] = Cytotoxicity against mouse L929 cells assessed as reduction in cell viability after 96 hrs by light microscopic analysis; type: cell-based; conditions: read-out: LC50
Outline: (§3)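 L929 fibroblasts (4x10^3 cells/well) in RPMI 1640 with 10% FBS, incubated at 37°C with increasing concentrations for 96 h. Viability was read with AlamarBlue (6 h incubation, absorbance at 600 nm) and confirmed by light microscopy.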

[5] = system: Trypanosoma cruzi; test: Antitrypanosomal activity against bloodstream trypomastigote stage of Trypanosoma cruzi Y measured after 24 hrs by light microscopic analysis; type: functional, organism-based
Outline: (§4)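 Y strain bloodstream trypomastigotes from heart puncture of infected mice, at 5x10⁶/mL in RPMI 1640 with 5% FBS. Incubated at 37℃ with 0–50 µM for 2 or 24 h. […] Mean ± SD.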

[6] = Selectivity index, ratio of LC50 for Swiss Webster mouse cardiac cells by prestoblue assay to EC50 for bloodstream trypomastigote stage of Trypanosoma cruzi Y measured after 24 hrs; type: toxicity; conditions: read-out: Selectivity Index; outline: as §1
[7] = system: Trypanosoma cruzi; test: Antitrypanosomal activity against bloodstream trypomastigote stage of Trypanosoma cruzi Y measured after 2 hrs by light microscopic analysis; type: functional, organism-based; outline: as §4
[8] = Cytotoxicity against Swiss Webster mouse cardiac cells assessed as reduction in cell viability after 24 hrs by prestoblue assay; type: cell-based, Cardiac Muscle Cell; conditions: read-out: LC50; outline: as §2
[9] = Selectivity index, ratio of LC50 for mouse L929 cells by light microscopic analysis to EC50 for Trypanosoma cruzi Tulahuen trypomastigote forms; type: toxicity; conditions: read-out: Selectivity Index
[10] = system: Trypanosoma cruzi; test: Antitrypanosomal activity against Trypanosoma cruzi Tulahuen trypomastigote forms infected in mouse L929 cells assessed as reduction in parasite load after 96 hrs by beta-galactosidase reporter gene assay; type: functional, organism-based; conditions: L929, 96 h
Outline: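 L929 cells infected 2 h with tissue culture-derived Tulahuen β-galactosidase trypomastigotes (10:1 parasite/host cell), rinsed with saline, and left 48 h at 37℃. Increasing non-toxic concentrations applied for 96 h. Absorbance read at 570 nm, % growth inhibition versus untreated cells, EC50 derived; mean ± SD. DMSO not above 0.6 %.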

[11] = system: Trypanosoma cruzi; test: Antitrypanosomal activity against bloodstream trypomastigote stage of Trypanosoma cruzi Y infected in Swiss Webster mouse assessed as reduction in parasitemia at 100 mg/kg, po administered daily on day 5 to 9 post infection relative to control; type: functional; design: scale not given: the % may be the effect or the level left
Outline: (§5)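 Male Swiss Webster mice (18–20 g) infected i.p. with 10^4 Y strain bloodstream trypomastigotes. Treatment given days 5–9 post infection: test compound i.p. 5–20 mg/kg/day (0.1 mL, DMSO then 20% Trappsol) or Bz 100 mg/kg/day p.o. (3% Tween 80 in water). Controls infected, vehicle only. Parasitemia counted by Pizzi-Brener in 5 µL tail blood; mortality checked daily to 30 days post treatment.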

[12] = Selectivity index, ratio of LC50 for mouse L929 cells by Alamarblue assay to EC50 for Trypanosoma cruzi Tulahuen trypomastigote forms; type: toxicity; conditions: read-out: Selectivity Index
[13] = Cytotoxicity against mouse L929 cells assessed as reduction in cell viability after 96 hrs by Alamarblue assay; type: cell-based; conditions: read-out: LC50; outline: as §3
[14] = system: Trypanosoma cruzi; test: Antitrypanosomal activity against bloodstream trypomastigote stage of Trypanosoma cruzi Y infected in Swiss Webster mouse assessed as reduction in parasitemia at 100 mg/kg, po administered daily measured at day 8 post infection; type: functional, organism-based
[15] = system: Trypanosoma cruzi; test: Antitrypanosomal activity against bloodstream trypomastigote stage of Trypanosoma cruzi Y infected in Swiss Webster mouse assessed as mouse survival at 100 mg/kg, po administered daily on day 5 to 9 measured daily until 30 days post dose relative to control; type: functional
Outline: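 Male Swiss Webster mice (18-20 g) were infected i.p. with 10^4 Y-strain bloodstream trypomastigotes. Benznidazole was given in sterile water with 3% Tween 80, 0.1 mL p.o. daily from 5 to 9 dpi. Mice were checked daily for mortality until 30 days post treatment, and the result was expressed as percentage cumulative mortality.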

[16] = target: Sterol 14-alpha demethylase (Trypanosoma cruzi (strain CL Brener)) (UniProt Q7Z1V1); test: Potency index, ratio of fluconazole IC50 to compound IC50 for recombinant Trypanosoma cruzi Tulahuen CYP51
Sterol 14-alpha demethylase (Trypanosoma cruzi (strain CL Brener)), sequence (Q7Z1V1 whole entry, looked up): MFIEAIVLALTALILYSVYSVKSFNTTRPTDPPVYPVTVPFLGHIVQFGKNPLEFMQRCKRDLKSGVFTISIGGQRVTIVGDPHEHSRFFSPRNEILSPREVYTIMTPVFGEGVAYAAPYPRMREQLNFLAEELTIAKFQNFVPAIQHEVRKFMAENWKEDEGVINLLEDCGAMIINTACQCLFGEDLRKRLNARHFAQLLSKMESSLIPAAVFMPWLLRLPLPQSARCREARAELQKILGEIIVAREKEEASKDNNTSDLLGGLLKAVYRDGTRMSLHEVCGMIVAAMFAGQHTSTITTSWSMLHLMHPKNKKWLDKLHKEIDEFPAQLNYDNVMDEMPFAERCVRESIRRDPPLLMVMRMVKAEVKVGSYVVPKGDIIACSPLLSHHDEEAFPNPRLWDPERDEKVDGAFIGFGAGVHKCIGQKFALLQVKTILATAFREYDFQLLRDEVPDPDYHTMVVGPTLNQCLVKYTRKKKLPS

[17] = target: Sterol 14-alpha demethylase (Trypanosoma cruzi (strain CL Brener)) (UniProt Q7Z1V1); test: Inhibition of recombinant Trypanosoma cruzi Tulahuen CYP51 expressed in Escherichia coli JM109 cell membranes assessed as residual activity at 0.033 uM by fluorescence based analysis (reference value: 95%)
[18] = system: Trypanosoma cruzi; test: Antitrypanosomal activity against bloodstream trypomastigote stage of Trypanosoma cruzi Y infected in Swiss Webster mouse assessed as reduction in parasitemia at 5 mg/kg, ip administered daily on day 5 to 9 post infection relative to control; type: functional; design: scale not given: the % may be the effect or the level left; outline: as §5
[19] = system: Trypanosoma cruzi; test: Trypanocidal activity against Trypanosoma cruzi Sylvio X10/7 intracellular amastigotes forms measured every 24 hrs for 96 hrs by time-kill assay; type: functional
[20] = system: Trypanosoma cruzi; test: Antitrypanosomal activity against bloodstream trypomastigote stage of Trypanosoma cruzi Y infected in Swiss Webster mouse assessed as reduction in parasitemia at 10 mg/kg, ip administered daily on day 5 to 9 post infection relative to control; type: functional; design: scale not given: the % may be the effect or the level left; outline: as §5
[21] = target: Sterol 14-alpha demethylase (Trypanosoma cruzi (strain CL Brener)) (UniProt Q7Z1V1); test: Inhibition of recombinant Trypanosoma cruzi Tulahuen CYP51 expressed in Escherichia coli JM109 cell membranes assessed as residual activity at 0.01 uM by fluorescence based analysis (reference value: 95%)
[22] = target: Sterol 14-alpha demethylase (Trypanosoma cruzi (strain CL Brener)) (UniProt Q7Z1V1); test: Inhibition of recombinant Trypanosoma cruzi Tulahuen CYP51 expressed in Escherichia coli JM109 cell membranes assessed as residual activity at 10 uM by fluorescence based analysis (reference value: 95%)
[23] = target: Sterol 14-alpha demethylase (Trypanosoma cruzi (strain CL Brener)) (UniProt Q7Z1V1); test: Inhibition of recombinant Trypanosoma cruzi Tulahuen CYP51 expressed in Escherichia coli JM109 cell membranes assessed as residual activity at 3.3 uM by fluorescence based analysis (reference value: 95%)
[24] = system: Trypanosoma cruzi; test: Antitrypanosomal activity against bloodstream trypomastigote stage of Trypanosoma cruzi Y infected in Swiss Webster mouse assessed as increase in mouse survival at 5 to 20 mg/kg, ip administered daily on day 5 to 9 measured daily until 30 days post dose relative to control; type: functional, organism-based; outline: as §5
[25] = target: Sterol 14-alpha demethylase (Trypanosoma cruzi (strain CL Brener), UniProt Q7Z1V1); test: Inhibition of recombinant Trypanosoma cruzi Tulahuen CYP51 expressed in Escherichia coli JM109 cell membranes assessed as […] by fluorescence based analysis
Sterol 14-alpha demethylase, sequence (Q7Z1V1 whole entry): as the sequence (Q7Z1V1 whole entry, looked up) above

[26] = system: Trypanosoma cruzi; test: Trypanocidal activity against Trypanosoma cruzi Sylvio X10/7 intracellular amastigotes forms assessed as inhibition of maximum parasite growth measured every 24 hrs for 96 hrs by time-kill assay relative to control; type: functional
[27] = Acute toxicity in ip dosed Swiss Webster mouse measured 48 hrs post dose; type: organism-based; conditions: in vivo
Outline: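 Female Swiss Webster mice (20 to 23 g) injected intraperitoneally with increasing doses up to 200 mg/kg, n = 2 mice per assay, two assays. Animals inspected for toxic and subtoxic signs under OECD guidelines; NOAEL determined 48 h after injection. Vehicle: DMSO then Trappsol, in vivo vehicle not above 20 %.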

[28] = system: Trypanosoma cruzi; test: Antitrypanosomal activity against bloodstream trypomastigote stage of Trypanosoma cruzi Y infected in Swiss Webster mouse assessed as reduction in parasitemia at 20 mg/kg, ip administered daily on day 5 to 9 post infection relative to control; type: functional; design: scale not given: the % may be the effect or the level left; outline: as §5
[29] = target: Sterol 14-alpha demethylase (Trypanosoma cruzi (strain CL Brener)) (UniProt Q7Z1V1); test: Inhibition of recombinant Trypanosoma cruzi Tulahuen CYP51 expressed in Escherichia coli JM109 cell membranes assessed as residual activity at 1 uM by fluorescence based analysis (reference value: 95%)
[30] = target: Sterol 14-alpha demethylase (Trypanosoma cruzi (strain CL Brener)) (UniProt Q7Z1V1); test: Inhibition of recombinant Trypanosoma cruzi Tulahuen CYP51 expressed in Escherichia coli JM109 cell membranes assessed as residual activity at 0.33 uM by fluorescence based analysis (reference value: 95%)
[31] = target: Sterol 14-alpha demethylase (Trypanosoma cruzi (strain CL Brener)) (UniProt Q7Z1V1); test: Inhibition of recombinant Trypanosoma cruzi Tulahuen CYP51 expressed in Escherichia coli JM109 cell membranes assessed as residual activity at 0.1 uM by fluorescence based analysis (reference value: 95%)
[32] = system: Trypanosoma cruzi; test: Antitrypanosomal activity against Trypanosoma cruzi Sylvio X10/7 intracellular amastigotes forms assessed as reduction in number of amastigotes per host cell measured every 24 hrs for 96 hrs by time-kill assay; type: functional, organism-based

`O=C(Cn1ccnc1[N+](=O)[O-])NCc1ccccc1` [BENZNIDAZOLE] showed a selectivity ratio at 24 h [1] greater than 12, a CC50 at 24 h [2] greater than 200 µM and an Activity [3] of 89.3%. It also gave a CC50 at 96 h [4] greater than 200 µM, an EC50 [5] of 6.02 to 16.9 µM and a selectivity ratio at 24 h [6] greater than 12. For the same compound, the EC50 [7] was 10 to 50 µM, the CC50 at 24 h [8] was greater than 200 µM and the selectivity ratio [9] was greater than 53. It also gave an EC50 [10] of 2.63 to 3.79 µM, an Activity [11] of 100% and a selectivity ratio [12] greater than 53. For the same compound, the CC50 at 96 h [13] was greater than 200 µM, the Activity [14] was “Active” and the survival at 100 mg/kg [15] was 100%.
For `Cc1n[nH]c2c1[C@@H](c1ccc(OCc3ccccc3Cl)cc1)S[C@@H](C)C(=O)N2`, the Ratio IC50 [16] was 8, the Activity [17] was 75.8% and the Activity [18] was 30%. For the same compound, the MIC [19] was 17 µM (≈ 7.04 µg/mL), the Activity [20] was 38% and the EC50 [5] was 4 µM. For the same compound, the Activity [21] was 89.9%, the Activity [22] was 0% and the Activity [23] was 1.2%. For the same compound, the Activity [24] was “inactive”, the IC50 [25] was 0.1 µM and the EC50 [7] was greater than 10 µM. It also gave an Imax [26] of 94%, an EC50 [10] of 3.86 µM and an NOAEL at 48 h [27] greater than 50 mg/kg. The Activity [28] was 43%, the Activity [29] was 5.4% and the Activity [30] was 0%. It also gave an Activity [31] of 49.5% and an EC50 [32] of 0.4 µM.
